This series concerns the target Multidrug resistance-associated protein 1 (Homo sapiens, UniProt P33527). The series can be described thus: Inhibition of MRP1 in human 2008/MRP1 cells assessed as potentiation of doxorubicin-induced cytotoxicity by measuring cell survival at 2 uM after 5 days by MTS assay relative to control. The note with it: 120 h. It is filed as cell-based. A digest of the protocol:
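2008/MRP1 cells (retroviral human MRP1 transfectant; RPMI 1640, 10% FBS) at 4,000 per well, with 100 nM doxorubicin plus crude, unpurified click products in DMSO: 2 µM in the primary screen, 1 µM in the secondary. Incubated 5 days at 37 °C. MTS/PMS added for 2 h at 37 °C, absorbance read at 490 nm. % survival is relative to wells without DOX or product. Run in triplicate, at least three experiments.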
Background: Tetrazolium assays rely on reduction of a dye to a coloured formazan, in cell work by metabolically active cells.

Sequence of Multidrug resistance-associated protein 1 (P33527 whole entry): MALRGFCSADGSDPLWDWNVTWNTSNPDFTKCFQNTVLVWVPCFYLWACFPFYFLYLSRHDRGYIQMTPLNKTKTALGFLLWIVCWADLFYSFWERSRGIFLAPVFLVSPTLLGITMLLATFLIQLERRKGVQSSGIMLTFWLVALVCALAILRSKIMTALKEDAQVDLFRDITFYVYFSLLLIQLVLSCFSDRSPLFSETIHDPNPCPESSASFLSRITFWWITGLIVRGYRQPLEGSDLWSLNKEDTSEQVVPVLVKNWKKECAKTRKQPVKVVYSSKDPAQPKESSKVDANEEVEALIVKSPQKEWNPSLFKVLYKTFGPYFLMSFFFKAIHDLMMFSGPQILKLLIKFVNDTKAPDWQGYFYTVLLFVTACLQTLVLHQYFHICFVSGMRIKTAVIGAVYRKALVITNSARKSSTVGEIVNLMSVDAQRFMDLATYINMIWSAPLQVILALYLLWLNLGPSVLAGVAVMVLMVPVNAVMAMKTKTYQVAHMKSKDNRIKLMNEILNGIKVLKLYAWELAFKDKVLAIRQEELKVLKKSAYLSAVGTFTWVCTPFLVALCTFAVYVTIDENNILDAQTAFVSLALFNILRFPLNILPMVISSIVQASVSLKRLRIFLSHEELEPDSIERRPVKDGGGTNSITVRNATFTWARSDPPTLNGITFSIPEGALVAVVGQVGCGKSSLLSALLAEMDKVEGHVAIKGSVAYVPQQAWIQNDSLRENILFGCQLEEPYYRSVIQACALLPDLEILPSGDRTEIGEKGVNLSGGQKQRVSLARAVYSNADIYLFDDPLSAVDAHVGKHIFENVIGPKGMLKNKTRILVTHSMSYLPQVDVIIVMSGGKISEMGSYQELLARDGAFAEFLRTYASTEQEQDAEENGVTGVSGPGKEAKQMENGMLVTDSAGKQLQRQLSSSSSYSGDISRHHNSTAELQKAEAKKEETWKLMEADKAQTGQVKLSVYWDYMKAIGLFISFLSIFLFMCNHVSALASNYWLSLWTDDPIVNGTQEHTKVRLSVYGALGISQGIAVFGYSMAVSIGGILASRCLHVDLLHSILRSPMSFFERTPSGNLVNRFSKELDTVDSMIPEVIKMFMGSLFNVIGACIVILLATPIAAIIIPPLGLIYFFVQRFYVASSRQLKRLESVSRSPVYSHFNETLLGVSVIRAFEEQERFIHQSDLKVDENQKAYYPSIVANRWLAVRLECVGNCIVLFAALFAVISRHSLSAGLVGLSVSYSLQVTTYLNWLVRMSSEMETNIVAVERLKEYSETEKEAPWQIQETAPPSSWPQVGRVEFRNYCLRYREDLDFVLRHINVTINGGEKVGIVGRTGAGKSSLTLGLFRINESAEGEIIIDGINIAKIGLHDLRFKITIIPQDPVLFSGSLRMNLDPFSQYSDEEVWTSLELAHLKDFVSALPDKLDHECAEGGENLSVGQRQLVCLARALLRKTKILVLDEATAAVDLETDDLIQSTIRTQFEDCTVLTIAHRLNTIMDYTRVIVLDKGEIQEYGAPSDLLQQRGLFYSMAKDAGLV

For the compound `COc1cccc(COc2c(-c3ccc(OCCOCCn4cc(CCCCOc5ccc(/C=C/C(=O)c6ccccc6O)cc5)nn4)cc3)oc3ccccc3c2=O)c1`, the Survival stood at 74%. To `O=c1cc(-c2ccc(OCCCc3cn(CCOCCOc4ccc(-c5cc(=O)c6cc(F)ccc6o5)cc4)nn3)cc2)oc2cc(F)ccc12` belongs 55%; to `O=c1c(OCc2ccccc2)c(-c2ccc(OCCOCCOCCn3cc(-c4cccc(-c5cn(CCOCCOCCOc6ccc(-c7oc8ccccc8c(=O)c7OCc7ccccc7)cc6)nn5)c4)nn3)cc2)oc2ccccc12`, 80%. In the case of `COc1cccc(COc2c(-c3ccc(OCCOCCn4cc(CCCOc5ccc(-c6cc(=O)c7cc(F)ccc7o6)cc5)nn4)cc3)oc3ccccc3c2=O)c1`, the Survival was found to be 86%. As for `O=c1cc(-c2ccc(OCCOCCOCCn3cc(COCCOc4ccc5c(=O)cc(-c6ccccc6)oc5c4)nn3)cc2)oc2ccccc12`, the figure is 59%; as for `O=c1cc(-c2ccccc2)oc2cc(OCCCc3cn(CCOCCOc4cccc(-c5oc6ccccc6c(=O)c5OCc5ccccc5)c4)nn3)ccc12`, 65%.

For `O=Cc1ccc(OCCCCc2cn(CCOCCOc3ccc(-c4cc(=O)c5ccccc5o4)cc3)nn2)cc1`, the Survival is given as 75%. As for `O=c1c(OCc2ccccc2)c(-c2ccc(OCCOCCOCCn3cc(CN(Cc4cn(CCOCCOCCOc5ccc(-c6oc7ccccc7c(=O)c6OCc6ccccc6)cc5)nn4)Cc4cn(CCOCCOCCOc5ccc(-c6oc7ccccc7c(=O)c6OCc6ccccc6)cc5)nn4)nn3)cc2)oc2ccccc12`, the figure is 81%; as for `O=C(/C=C/c1ccc(OCCCCc2cn(CCOCCOc3ccc4c(=O)cc(-c5ccccc5)oc4c3)nn2)cc1)c1ccccc1O`, 58%; as for `Cc1ccc(C(=O)/C=C/c2ccc(OCCCCc3cn(CCOCCOc4cccc(-c5oc6ccccc6c(=O)c5OCc5ccccc5)c4)nn3)cc2)c(O)c1`, 79%. To `C#Cc1ccc(C#C)cc1` belongs 86%; to `O=c1cc(-c2ccc(OCCCc3cn(CCOCCOc4ccc(-c5oc6ccccc6c(=O)c5OCc5ccccc5)cc4)nn3)cc2)oc2ccc(F)cc12`, 97%; to `O=c1cc(-c2ccc(OCCOCCOCCn3cc(CN(Cc4cn(CCOCCOCCOc5ccc(-c6cc(=O)c7cc(F)ccc7o6)cc5)nn4)Cc4cn(CCOCCOCCOc5ccc(-c6cc(=O)c7cc(F)ccc7o6)cc5)nn4)nn3)cc2)oc2ccc(F)cc12`, 77%. To `O=c1cc(-c2ccc(OCCOCCOCCn3cc(CN4CCN(Cc5cn(CCOCCOCCOc6ccc(-c7cc(=O)c8cc(F)ccc8o7)cc6)nn5)CC4)nn3)cc2)oc2ccc(F)cc12` belongs 85%; to `O=c1cc(-c2ccc(OCCCc3cn(CCOCCOc4ccc(-c5oc6ccccc6c(=O)c5OCc5ccccc5)cc4)nn3)cc2)oc2cc(F)ccc12`, 60%. Regarding `COCOc1cc(OCc2ccccc2)c2c(=O)cc(-c3ccc(OCCCc4cn(CCOCCOCCOc5ccc(-c6oc7ccccc7c(=O)c6OCc6ccccc6)cc5)nn4)cc3)oc2c1`, the Survival turned out to be 89%. To `COCOc1cc(OCc2ccccc2)c2c(=O)cc(-c3ccc(OCCCc4cn(CCOCCOc5ccc(-c6oc7ccccc7c(=O)c6OCc6ccccc6)cc5)nn4)cc3)oc2c1` belongs 88%; to `Cc1ccc2oc(-c3ccc(OCCCCc4cn(CCOCCOc5cccc(-c6oc7ccccc7c(=O)c6OCc6ccccc6)c5)nn4)cc3)cc(=O)c2c1`, 55%.

`O=c1cc(-c2ccc(OCCOCCn3cc(CCCOc4ccc(-c5cc(=O)c6cc(F)ccc6o5)cc4)nn3)cc2)oc2ccccc12`: the Survival is 93%. As for `O=c1cc(-c2ccccc2)oc2cc(OCCOCCOCCn3cc(COCCOc4ccc5c(=O)cc(-c6ccccc6)oc5c4)nn3)ccc12`, the figure is 60%; as for `COc1cccc(COc2c(-c3ccc(OCCOCCn4cc(CCCCOc5ccc(/C=C/C(=O)c6ccc(F)cc6O)cc5)nn4)cc3)oc3ccccc3c2=O)c1`, 75%. Turning to `Cc1ccc(O)c(C(=O)/C=C/c2ccc(OCCCCc3cn(CCOCCOCCOc4ccc(-c5cc(=O)c6cc(C)ccc6o5)cc4)nn3)cc2)c1`, the Survival came out at 67%.

As to `C#CCNc1ccccc1`, the Survival is reported as 87%. To `Cc1ccc2oc(-c3ccc(OCCCCc4cn(CCOCCOCCOc5ccc(-c6oc7ccccc7c(=O)c6OCc6ccccc6)cc5)nn4)cc3)cc(=O)c2c1` belongs 59%; to `O=c1cc(-c2ccccc2)oc2cc(OCCN(Cc3ccccc3)Cc3cn(CCOc4cccc5c(=O)cc(-c6ccccc6)oc45)nn3)ccc12`, 80%; to `O=c1cc(-c2ccc(OCCOCCn3cc(CN4CCN(Cc5cn(CCOCCOc6ccc(-c7cc(=O)c8cc(F)ccc8o7)cc6)nn5)CC4)nn3)cc2)oc2ccc(F)cc12`, 86%. To `C#CCN(CCOc1ccc2c(=O)cc(-c3ccccc3)oc2c1)Cc1ccccc1` belongs 86%. As for `O=c1c(OCc2ccccc2)c(-c2cccc(OCCOCCn3cc(CN(Cc4cn(CCOCCOc5cccc(-c6oc7ccccc7c(=O)c6OCc6ccccc6)c5)nn4)Cc4cn(CCOCCOc5cccc(-c6oc7ccccc7c(=O)c6OCc6ccccc6)c5)nn4)nn3)c2)oc2ccccc12`, the figure is 91%; as for `O=c1c(OCc2ccccc2)c(-c2ccc(OCCOCCn3cc(CN4CCN(Cc5cn(CCOCCOc6ccc(-c7oc8ccccc8c(=O)c7OCc7ccccc7)cc6)nn5)CC4)nn3)cc2)oc2ccccc12`, 58%; as for `C#CCN(C)CCN(C)CC#C`, 87%. In the case of `COc1cccc(COc2c(-c3ccc(OCCOCCn4cc(CCCOc5ccc(-c6nc7ccccc7c(=O)[nH]6)cc5)nn4)cc3)oc3ccccc3c2=O)c1`, the Survival is listed as 67%. With `COc1cccc(COc2c(-c3ccc(OCCOCCn4cc(CCCCOc5ccc6c(=O)cc(-c7ccccc7)oc6c5)nn4)cc3)oc3ccccc3c2=O)c1`, the Survival came out at 86%.

Consider `O=c1cc(-c2ccccc2)oc2cc(OCCOCCn3cc(CN(Cc4cn(CCOCCOc5ccc6oc(-c7ccccc7)cc(=O)c6c5)nn4)Cc4cn(CCOCCOc5ccc6oc(-c7ccccc7)cc(=O)c6c5)nn4)nn3)ccc12`, for which the Survival came out at 83%. As for `CCc1ccc(O)c(C(=O)/C=C/c2ccc(OCCCCc3cn(CCOCCOCCOc4ccc5c(=O)cc(-c6ccccc6)oc5c4)nn3)cc2)c1`, the figure is 79%. As for `O=C(/C=C/c1ccc(OCCCCc2cn(CCOCCOCCOc3ccc4c(=O)cc(-c5ccccc5)oc4c3)nn2)cc1)c1ccc(F)cc1O`, the figure is 67%. As for `O=c1cc(-c2ccc(OCCOCCn3cc(CN(Cc4ccccc4)Cc4cn(CCOCCOc5ccc(-c6cc(=O)c7cc(F)ccc7o6)cc5)nn4)nn3)cc2)oc2ccc(F)cc12`, the figure is 70%; as for `CN(CCN(C)Cc1cn(CCOc2ccc3occ(-c4ccccc4)c(=O)c3c2)nn1)Cc1cn(CCOc2ccc3c(=O)cc(-c4ccccc4)oc3c2)nn1`, 90%; as for `O=c1cc(-c2ccc(OCCOCCOCCn3cc(-c4ccc(-c5cn(CCOCCOCCOc6ccc(-c7cc(=O)c8ccccc8o7)cc6)nn5)cc4)nn3)cc2)oc2ccccc12`, 83%. Consider `O=C(/C=C/c1ccc(OCCCCc2cn(CCOCCOCCOc3ccc4c(=O)cc(-c5ccccc5)oc4c3)nn2)cc1)c1ccccc1O`, for which the Survival turned out to be 72%. As for `Cc1ccc(C(=O)/C=C/c2ccc(OCCCCc3cn(CCOCCOCCOc4ccc(-c5cc(=O)c6cc(F)ccc6o5)cc4)nn3)cc2)c(O)c1`, the figure is 51%; as for `C#CCCCCOc1ccc(-c2oc3ccccc3c(=O)c2OCc2cccc(OC)c2)cc1`, 71%. To `O=C(/C=C/c1ccc(OCCCCc2cn(CCOCCOCCOc3ccc(-c4cc(=O)c5ccccc5o4)cc3)nn2)cc1)c1ccc(F)cc1O` belongs 55%; to `O=c1cc(-c2ccccc2)oc2cc(OCCCCc3cn(CCOCCOCCOc4ccc5c(=O)cc(-c6ccccc6)oc5c4)nn3)ccc12`, 61%. As for `O=c1[nH]c(-c2ccc(OCCCc3cn(CCOCCOc4cccc(-c5oc6ccccc6c(=O)c5OCc5ccccc5)c4)nn3)cc2)nc2ccccc12`, the figure is 67%.

As for `COc1cccc(COc2c(-c3ccc(OCCCCc4cn(CCOCCOc5ccc6c(=O)cc(-c7ccccc7)oc6c5)nn4)cc3)oc3ccccc3c2=O)c1`, the Survival is on record as 56%. To `O=c1cc(-c2ccccc2)oc2cc(OCCCc3cn(CCOc4cccc5c(=O)cc(-c6ccccc6)oc45)nn3)ccc12` belongs 56%; to `Cc1ccc(O)c(C(=O)/C=C/c2ccc(OCCCCc3cn(CCOCCOc4ccc(-c5cc(=O)c6cc(F)ccc6o5)cc4)nn3)cc2)c1`, 82%; to `O=c1cc(-c2ccc(OCCOCCOCCn3cc(CNc4ccccc4)nn3)cc2)oc2ccccc12`, 88%. To `O=C(/C=C/c1ccc(OCCCCc2cn(CCOc3cccc4c(=O)cc(-c5ccccc5)oc34)nn2)cc1)c1ccc(F)cc1O` belongs 73%; to `O=c1c(OCc2ccccc2)c(-c2cccc(OCCOCCn3cc(CNc4ccccc4)nn3)c2)oc2ccccc12`, 92%; to `CCc1ccc(O)c(C(=O)/C=C/c2ccc(OCCCCc3cn(CCOCCOc4ccc5c(=O)cc(-c6ccccc6)oc5c4)nn3)cc2)c1`, 68%. To `CCc1ccc(O)c(C(=O)/C=C/c2ccc(OCCCCc3cn(CCOCCOCCOc4ccc(-c5oc6ccccc6c(=O)c5OCc5ccccc5)cc4)nn3)cc2)c1` belongs 77%. Regarding `Cc1ccc(C(=O)/C=C/c2ccc(OCCCCc3cn(CCOCCOCCOc4ccc(-c5cc(=O)c6ccccc6o5)cc4)nn3)cc2)c(O)c1`, the Survival amounted to 55%.

As for `[N-]=[N+]=NCCOCCOCCOc1ccc(-c2oc3ccccc3c(=O)c2OCc2ccccc2)cc1`, the Survival is 74%.

As to `O=c1cc(-c2ccccc2)oc2cc(OCCOCCn3cc(COCCOc4ccc5c(=O)cc(-c6ccccc6)oc5c4)nn3)ccc12`, the Survival came out at 60%.

Regarding `C#CCCCCOc1ccc(/C=C/C(=O)c2ccc(F)cc2O)cc1`, the Survival worked out at 99%.

For the compound `[N-]=[N+]=NCCOCCOc1cccc(-c2oc3ccccc3c(=O)c2OCc2ccccc2)c1`, the Survival amounted to 86%.

(Values after ChEMBL document CHEMBL4257575, “Discovery of Novel Flavonoid Dimers To Reverse Multidrug Resistance Protein 1 (MRP1, ABCC1) Mediated Drug Resistance in Cancers Using a High Throughput Platform with "Click Chemistry"” (J Med Chem, 2018).)
